According to ChEMBL document CHEMBL2016480, “Structure-based ligand design of novel bacterial RNA polymerase inhibitors” (ACS Med Chem Lett, 2011):
≈ marks a conversion by molar mass, not a printed value.

Key:
[1] = Inhibition of Escherichia coli DNA dependent RNA polymerase after 2 hrs by SYBR Green-based spectrophotometric analysis
Method in brief: (§1)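 In vitro transcription assay with E. coli RNA polymerase on a Kool NC-45 RNAP template. Activity was reported as IC50 or as percentage inhibition at 100 μM compound.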

[2] = Inhibition of malate dehydrogenase at 100 uM
Method in brief: (§2)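 Counter-screens for promiscuous inhibition using malate dehydrogenase and chymotrypsin enzyme assays. Activity was reported as percentage inhibition at 100 μM compound.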

Saccharomyces cerevisiae = assay: Inhibition of yeast RNA polymerase 2 at 100 uM
Method in brief: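 Selectivity assay against yeast RNA polymerase II. Activity was reported as percentage inhibition at 100 μM compound.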

[3] = Inhibition of chymotrypsin at 100 uM; method in brief: as §2
Staphylococcus aureus [4] = assay: Antibacterial activity against Staphylococcus aureus SH1000 expressing rsbU gene; assay type: functional
Method in brief: (§3)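 MICs by standard susceptibility testing per British Society for Antimicrobial Chemotherapy guidelines, run in triplicate. For the PMBN lines, tests were repeated with polymyxin B nonapeptide added as an outer-membrane permeabilizer.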

Bacillus subtilis [5] = assay: Antibacterial activity against Bacillus subtilis 1S34; assay type: functional; method in brief: as §3
Escherichia coli [6] = assay: Antibacterial activity against Escherichia coli 1411 expressing lacI3, lacZ118, proB, trp, nalA, rpsL; assay type: functional; method in brief: as §3
Escherichia coli [7] = assay: Antibacterial activity against kanamycin-resistant,acrAB::Tn903 deficient Escherichia coli SM1411 expressing lacI3, lacZ118, proB, trp, nalA, rpsL; assay type: functional
Staphylococcus aureus [8] = assay: Antibacterial activity against Staphylococcus aureus SH1000 expressing rsbU gene in the presence of polymyxin B nonapeptide; assay type: functional; method in brief: as §3
Bacillus subtilis [9] = assay: Antibacterial activity against Bacillus subtilis 1S34 in the presence of polymyxin B nonapeptide; assay type: functional; method in brief: as §3
Escherichia coli [10] = assay: Antibacterial activity against Escherichia coli 1411 expressing lacI3, lacZ118, proB, trp, nalA, rpsL in the presence of polymyxin B nonapeptide; assay type: functional; method in brief: as §3
Escherichia coli [11] = assay: Antibacterial activity against kanamycin-resistant,acrAB::Tn903 deficient Escherichia coli SM1411 expressing lacI3, lacZ118, proB, trp, nalA, rpsL in the presence of polymyxin B nonapeptide; assay type: functional
Escherichia coli [12] = assay: Inhibition of Escherichia coli DNA dependent RNA polymerase at 100 uM after 2 hrs by SYBR Green-based spectrophotometric analysis; method in brief: as §1
[13] = Inhibition of Escherichia coli DNA dependent RNA polymerase assessed as inhibition of [14C]UTP incorporation after 15 mins by liquid scintillation counting
Staphylococcus aureus [14] = assay: Antibacterial activity against Staphylococcus aureus; assay type: functional
[15] = Inhibition of DNA dependent RNA polymerase

| SMILES | IC50 [1] [µM] | inhibition [2] [%] | inhibition (Saccharomyces cerevisiae) [%] | inhibition [3] [%] | MIC (Staphylococcus aureus [4]) [µg/mL] | MIC (Bacillus subtilis [5]) [µg/mL] | MIC (Escherichia coli [6]) [µg/mL] | MIC (Escherichia coli [7]) [µg/mL] | MIC (Staphylococcus aureus [8]) [µg/mL] | MIC (Bacillus subtilis [9]) [µg/mL] | MIC (Escherichia coli [10]) [µg/mL] | MIC (Escherichia coli [11]) [µg/mL] | inhibition (Escherichia coli [12]) [%] | IC50 [13] [nM] | MIC (Staphylococcus aureus [14]) [µg/mL] | IC50 [15] [nM] |
| --- | --- | --- | --- | --- | --- | --- | --- | --- | --- | --- | --- | --- | --- | --- | --- | --- |
| N#Cc1ccc(C(=O)Nc2ccc(-n3ccnc3)nc2)cc1 | 7.2 | 0.6 | 17.6 | 1.8 | > 256 | > 256 | > 256 | > 256 | > 256 | > 256 | > 256 | > 256 |  |  |  |  |
| NS(=O)(=O)c1ccc(C(=O)Nc2cccnc2)cc1 |  |  |  |  | > 256 | > 256 | > 256 | > 256 | > 256 | > 256 | > 256 | > 256 | 0 |  |  |  |
| CS(=O)(=O)c1ccc(C(=O)Nc2ccc(-n3cncn3)nc2)cc1 |  |  |  |  | > 256 | > 256 | > 256 | > 256 | > 256 | > 256 | > 256 | > 256 | 0 |  |  |  |
| O=C(Nc1ccc(-n2cncn2)nc1)c1ccc(C(F)(F)F)cc1 |  |  |  |  | > 256 | > 256 | > 256 | > 256 | > 256 | > 256 | > 256 | > 256 | 5.9 |  |  |  |
| NS(=O)(=O)c1ccc(C(=O)Nc2ccc(-n3ccnc3)nc2)cc1 | 18.9 | 0.5 | 14.7 | 0 | > 256 | > 256 | > 256 | > 256 | > 256 | > 256 | > 256 | > 256 |  |  |  |  |
| N#Cc1ccc(C(=O)Nc2ccc(-n3cncn3)nc2)cc1 | 9.9 | 0 | 12 | 0 | > 256 | > 256 | > 256 | > 256 | > 256 | > 256 | > 256 | > 256 |  |  |  |  |
| CCCC/C(C)=C/C=C(\C)C(=O)c1c(O)cc([C@H](C)CC/C=C/NC(=O)OC)oc1=O [MYXOPYRONIN B] | 46.5 |  |  |  | > 256 | > 256 | > 256 | > 256 | > 256 | > 256 | > 256 | > 256 |  | 920 | 1 (≈ 2.32 µM) |  |
| N#Cc1ccc(C(=O)Nc2cnc3ccccc3c2)cc1 |  |  |  |  | > 256 | > 256 | > 256 | > 256 | > 256 | > 256 | > 256 | > 256 | 0 |  |  |  |
| O=C(O)c1ccc(C(=O)Nc2ccc(-n3ccnc3)nc2)cc1 |  |  |  |  | > 256 | > 256 | > 256 | > 256 | > 256 | > 256 | > 256 | > 256 | 0 |  |  |  |
| NS(=O)(=O)c1ccc(C(=O)Nc2ccc(-c3ccccc3)nc2)cc1 |  |  |  |  | > 256 | > 256 | > 256 | > 256 | > 256 | > 256 | > 256 | > 256 | 32.9 |  |  |  |
| NC(=O)c1ccc(C(=O)Nc2ccc(-n3cncn3)nc2)cc1 | 9.9 | 0 | 5.2 | 1.5 | > 256 | > 256 | > 256 | > 256 | > 256 | > 256 | > 256 | > 256 |  |  |  |  |
| CCCC/C(C)=C/C=C(\C)C(=O)c1c(O)cc(CCC/C=C/NC(=O)OC)oc1=O [DESMETHYL MYXOPYRONIN B] |  |  |  |  | > 256 | > 256 | > 256 | > 256 | > 256 | > 256 | > 256 | > 256 |  |  | 4 (≈ 9.58 µM) | 340 |
| NS(=O)(=O)c1ccc(NC(=O)c2ccc(-n3cncn3)nc2)cc1 |  |  |  |  | > 256 | > 256 | > 256 | > 256 | > 256 | > 256 | > 256 | > 256 | 0 |  |  |  |
| NS(=O)(=O)c1ccc(C(=O)Nc2ccc(-n3cncn3)nc2)cc1 | 13.7 | 1.4 | 9.3 | 0.6 | > 256 | > 256 | > 256 | > 256 | > 256 | > 256 | > 256 | > 256 |  |  |  |  |
| COC(=O)c1ccc(C(=O)Nc2ccc(-n3ccnc3)nc2)cc1 |  |  |  |  | > 256 | > 256 | > 256 | > 256 | > 256 | > 256 | > 256 | > 256 | 0 |  |  |  |
| NS(=O)(=O)c1ccc(C(=O)Nc2cnc3ccccc3c2)cc1 |  |  |  |  | > 256 | > 256 | > 256 | > 256 | > 256 | > 256 | > 256 | > 256 | 0 |  |  |  |
| NC(=O)c1ccc(C(=O)Nc2ccc(-n3ccnc3)nc2)cc1 | 11.9 | 0 | 10.5 | 0.1 | > 256 | > 256 | > 256 | > 256 | > 256 | > 256 | > 256 | > 256 |  |  |  |  |
| NS(=O)(=O)c1ccc(C(=O)Nc2ccc(OCc3ccccn3)nc2)cc1 | 151 |  |  |  | > 256 | > 256 | > 256 | > 256 | > 256 | > 256 | > 256 | > 256 |  |  |  |  |
| O=C(Nc1ccc(-n2cncn2)nc1)c1ccccc1 |  |  |  |  | > 256 | > 256 | > 256 | > 256 | > 256 | > 256 | > 256 | > 256 | 0 |  |  |  |
| NS(=O)(=O)c1ccc(C(=O)Nc2ccc(N3CCOCC3)nc2)cc1 |  |  |  |  | > 256 | > 256 | > 256 | > 256 | > 256 | > 256 | > 256 | > 256 | 0 |  |  |  |
| N#Cc1ccc(C(=O)Nc2ccc(-c3ccccc3)nc2)cc1 |  |  |  |  | > 256 | > 256 | > 256 | > 256 | > 256 | > 256 | > 256 | > 256 | 10.9 |  |  |  |
| NS(=O)(=O)c1ccc(C(=O)Nc2ccc(N3CCCC3)nc2)cc1 |  |  |  |  | > 256 | > 256 | > 256 | > 256 | > 256 | > 256 | > 256 | > 256 | 17.9 |  |  |  |
| NS(=O)(=O)c1ccc(C(=O)Nc2ccc(-c3ccco3)nc2)cc1 |  |  |  |  | > 256 | > 256 | > 256 | > 256 | > 256 | > 256 | > 256 | > 256 | 12.9 |  |  |  |
